DDE Tn7 FP inh: inhibitors of Tn7 peptide binding to fibrin DD(E), primary screen, biochemical, fluorescence polarization, human fibrin, Tn7 probe; AID 720508, 2013; inhibition, % at 8.3 µM; FP displacement of FITC-Tn7 peptide from fibrin DD(E); 0% = median of compound wells per plate; Fibrinogen beta chain (Homo sapiens), P02675; 370,000 compounds, 0.13% hits;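 active = inhibition above the mean of compounds falling within the control limits plus 3 SD of them, cut at about 14% in these data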
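Test system – human fibrin DD(E) · Times – 10 min preincubation, 3 h with tracer, room temperature · Detection – fluorescence polarization of the labelled Tn7 tracer · Measure – percent inhibition normalized to high-control wells · Benchmarks – high control wells with 10 µM unlabelled Aha-Tn7 peptide (full inhibition) · Repeats – singlicate testing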
SKN-1 inh: suppressors of acrylamide-induced Pgst-4::GFP reporter in worms, primary screen, SKN-1 inhibitor project, whole organism, uHTS, GFP/RFP fluorescence ratio, strain VP596; C. elegans VP596 Pgst-4::GFP/RFP ratio, 24 h; inhibition, % at 21.8 µM; 360,000 compounds, 0.49% hits; AID 624304, 2012;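 active = interference check ratio from 0.5 to 1.5 plus GFP to RFP signal ratio inhibition reaching or exceeding a fixed threshold, cut at about 30% in these data, passing the limit was not always enough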
proKLK7 act: proKLK7 zymogen activators, primary screen, biochemical, fluorescence intensity | purified proKLK7, EDANS-DABCYL substrate fluorescence; 100% is mature enzyme control, 0% vehicle | activation, % at 7 µM | 370,000 compounds, 0.9% hits;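 active = activation above the mean of all tested compounds plus 3 SD, computed per campaign excluding outliers beyond control limits, cut at about 13% in these data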
Target sequence (P49862 whole entry, looked up): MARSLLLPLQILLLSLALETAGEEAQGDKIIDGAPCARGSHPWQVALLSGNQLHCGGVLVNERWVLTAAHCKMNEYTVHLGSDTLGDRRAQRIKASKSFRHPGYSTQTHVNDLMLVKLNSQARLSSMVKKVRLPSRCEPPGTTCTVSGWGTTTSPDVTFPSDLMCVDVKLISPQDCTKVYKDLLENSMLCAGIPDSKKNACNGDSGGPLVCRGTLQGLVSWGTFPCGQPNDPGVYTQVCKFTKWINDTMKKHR
Tn6 DDE FP: inhibitors of Tn6 peptide binding to fibrin DD(E), primary screen, biochemical, fluorescence polarization, human fibrin, Tn6 probe | Fibrin DD(E) TRITC-Tn6 fluorescence polarization displacement | inhibition, % at 8.3 µM | 370,000 compounds, 0.21% hits;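 active = inhibition above a per-campaign cutoff: mean of compounds within control limits plus 3 SD, cut at about 15% in these data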
MT1-MMP act inh: blockers of MT1-MMP proenzyme processing, primary screen, HT1080 RFP-PRO-GFP cells, GFP/RFP fluorescence; Matrix metalloproteinase-14 (Homo sapiens), P50281; GFP/RFP ratio change, % at 20 µM; 360,000 compounds, 0.061% hits; GFP/RFP ratio fluorescence, overnight; percent of plate control window, DMSO zero;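 active = GFP/RFP ratio change of at least 30% with cell ATP level not reduced by more than half and red fluorescence within 50% of control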
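Assay system – RFP-PRO-GFP reporter HT1080 cells · Compound dosing – single dose of 20 µM compound, 1% DMSO final · Incubation – overnight compound exposure at 37 °C · Measure – GFP/RFP fluorescence ratio · Benchmarks – DMSO wells and RFP-L50D-GFP cells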
Neddyl block: inhibitors of cullin neddylation, primary screen, biochemical, TR-FRET, uHTS, NAE and Ubc12; NEDD8-conjugating enzyme Ubc12 (Homo sapiens) + NEDD8-activating enzyme E1 regulatory …; calls only at 25 µM; 360,000 compounds, 0.58% hits; in the data active = inhibition above about 36%
Large screens that a line does not name were inactive. In the library only some 2.2% were active in any assay of this set; here they are far more common.

Cc1cccc(-c2cccc3c4c([nH]c23)[C@@H]2C[C@H](N(C)C(=O)Nc3ccccc3)[C@H]([C@H](C)O)C(=O)N2CC4)c1	none (no result: SKN-1 inh, MT1-MMP act inh, Neddyl block)
O=C(Nc1ccc([N+](=O)[O-])cc1)c1ccccc1	SKN-1 inh 37
O=C(Nc1csc(Cl)c1)c1ccccc1	SKN-1 inh 42
CCC(=O)N1c2ccc(S(=O)(=O)CCC(=O)NCc3cccs3)cc2CC1C (stereo unspecified)	SKN-1 inh 43
Fc1ccc(-c2nnn(Cc3nc4ccccc4s3)n2)cc1	SKN-1 inh 37
CNC(=O)COC(=O)c1cc(-c2ccco2)nc2ccccc12	proKLK7 act 130 (not shown: Neddyl block)
Cc1cc(C)n(-c2ccc(C(=O)OC(C)C(=O)Nc3ccc(C(N)=O)cc3)cc2)n1 (stereo unspecified)	none
Cc1ccc(N(C)c2nc(N)nc(N)c2N=O)cc1	proKLK7 act 44, Tn6 DDE FP 58 (no result: SKN-1 inh, MT1-MMP act inh, Neddyl block)
CCCN1CNc2c(c(=O)[nH]c(=S)n2-c2ccccc2Cl)C1	none
NC(=O)NC(=O)CN1c2cccc3cccc(c23)S1(=O)=O	none
O=C(Nc1nccs1)c1ccc(-c2ccccc2Cl)o1	SKN-1 inh 52.7
Cc1c(C2Nc3ccccc3NC3=C2C(=O)CC(C)(C)C3)cnn1C (stereo unspecified)	DDE Tn7 FP inh 15
Cc1cc(C)n2c(SCC(C)C)nnc2n1	none
FC(F)(F)c1ccc2c(c1)N1CCCC1CN2 (stereo unspecified)	none
CCOC(=O)C(Oc1ccc2c(-c3ccc(OC)cc3)cc(=O)oc2c1C)c1ccccc1 (stereo unspecified)	SKN-1 inh 35.8
Cc1ccc(C(=O)CSC2=C(C#N)C(c3ccco3)C3=C(CC(C)(C)CC3=O)N2)cc1 (stereo unspecified)	SKN-1 inh 27.6
CCN(CC)c1ccc(/C=N/NC(=O)c2ccc3nc[nH]c3c2)c(O)c1	Neddyl block active (no result: DDE Tn7 FP inh, proKLK7 act, Tn6 DDE FP)
COc1ccc(-n2sc3c(c2=S)-c2cc(OC)ccc2NC3(C)C)cc1	SKN-1 inh 40
O=C(NC(c1ccc(-c2ccccc2)cc1)c1cnccn1)C1CCN(Cc2ccc(Oc3ccccc3)cc2)CC1 (stereo unspecified)	none
CCC(C(=O)Nc1ccncc1)c1ccccc1 (stereo unspecified)	none
CC1=NOC(=O)/C1=C/c1ccc(-c2ccc(Cl)cc2)o1	SKN-1 inh 37.4 (no result: DDE Tn7 FP inh, proKLK7 act, Tn6 DDE FP)
Cc1cccc(C)c1NC(=O)C1=C(O)c2ccccc2N(C)S1(=O)=O	none
COCCOC(=O)C1=C(N)OC2=C(C(=O)CC(C)(C)C2)C1c1cccnc1 (stereo unspecified)	none
COc1cc2c(cc1OC)CN(Cc1ccc(C)cc1)CC2	none
O=C(N/N=C/c1ccncc1)c1cc2c(ccc3ccccc32)o1	none
O=c1c2cc3c(cc2[nH]c(=S)n1Cc1ccco1)OCO3	SKN-1 inh 40
O=C(Nc1cccc(O)c1)C1CC(c2cccc(Br)c2)=NO1 (stereo unspecified)	none
CC(CCc1ccco1)NC(=O)CSc1cc(=O)n(C)c2ccccc12 (stereo unspecified)	SKN-1 inh 37.1
Cc1ccc(C=Cc2ccccn2)cc1	SKN-1 inh 42.7
O=C(Nc1nccs1)c1ccc(-c2ccccc2[N+](=O)[O-])o1	SKN-1 inh 36.1
Cc1ccc(-c2nn(-c3ccccc3)cc2/C=C(\C#N)c2cccc(C#N)c2)o1	Neddyl block active (no result: DDE Tn7 FP inh, proKLK7 act, Tn6 DDE FP)
NS(=O)(=O)c1cc(C(=O)OCC(=O)Nc2ccc(Cl)cc2[N+](=O)[O-])ccc1Cl	none
CC(C)(C)n1nnnc1CN(Cc1ccco1)Cc1cc2cc3c(cc2[nH]c1=O)OCO3	proKLK7 act 28 (not shown: Neddyl block)
Cc1cc[n+](CCc2ccccc2)cc1C	none
C/C(=N\NC(=O)c1nnn(-c2nonc2N)c1CN1CCCCC1)c1ccccc1O	Neddyl block active
CCCN(CC(=O)Nc1cc(Cl)cc(Cl)c1)CC(=O)Nc1ccc(F)c(F)c1F	none
C(=C\c1ccccn1)/c1ccccn1	none
O=c1cc(C(F)(F)F)[nH]c2ccc(C(F)(F)F)cc12	none
Cn1cc(/C=C2\SC(=O)NC2=S)c2ccccc21	DDE Tn7 FP inh 15.9
CCCNc1nc(Cl)nc(NC(C)(C)C)n1	none
CCOC(=O)C(Oc1ccc2c(-c3ccccc3)cc(=O)oc2c1C)c1ccccc1 (stereo unspecified)	none
COC(=O)c1ccccc1S(=O)(=O)N1CCC(C(=O)OC(C)C(=O)Nc2ccccc2OC)CC1 (stereo unspecified)	none
Fc1cc(Br)ccc1COc1ccc(-c2nnco2)cc1	SKN-1 inh 49.0
COc1ccc(-c2cc(C(=O)OCC(=O)NC(C)(C)C)c3ccccc3n2)cc1	none (not shown: DDE Tn7 FP inh, proKLK7 act, Tn6 DDE FP, Neddyl block)
Cn1c(Cl)nc2ccccc21	none
CCn1c2ccccc2c2nc3ccccc3nc21	Neddyl block active (no result: DDE Tn7 FP inh, proKLK7 act, Tn6 DDE FP)
COc1ccc(S(=O)(=O)Nc2ccc(N3CCOCC3)cc2)cc1Br	none
COc1ccc(Cn2nnnc2CN(Cc2cc3cccc(C)c3[nH]c2=O)C2CCCC2)cc1	none
CCOc1cccc(CNn2cnnc2)c1OCc1ccccc1Cl	none
Brc1ccc(/C=N/Nc2ccc3ccccc3n2)cc1	SKN-1 inh 45.2 (no result: MT1-MMP act inh)
O=C(N/N=C/c1cccc(O)c1)c1ccc(COc2ccccc2Br)cc1	none
CC1CN(Cc2c(O)ccc3c2oc(=O)c2ccccc23)CC(C)O1 (stereo unspecified)	none
O=C(NCc1cccs1)c1cc(-c2cccs2)on1	Tn6 DDE FP 91
COc1cc(/C=N/NC(=O)c2cc3c(ccc4ccccc43)o2)cc(OC)c1O	Neddyl block active
COc1ccc2c(c1)c(/C=C/c1cc[n+](C)cc1)cn2C	none
CNc1oc(-c2ccccc2)nc1C#N	none (not shown: Neddyl block)
O=C(Nc1cccc(Cl)c1)c1ccccc1	none
Cc1c(C)n(C)c2ccc(C(=O)NCCCN(C)C3CCCCC3)cc12	SKN-1 inh 38
Cc1nonc1OCCNc1ccc([N+](=O)[O-])cc1[N+](=O)[O-]	none
O=C(NCCc1ccccn1)C1CCN(S(=O)(=O)c2ccc(Cl)cc2)CC1	none
CC1CN(c2oc(-c3cccs3)nc2C#N)CC(C)O1 (stereo unspecified)	none

Compound activity as filed in PubChem BioAssay.
